ChEMBL document CHEMBL5143741, “Design, Synthesis, and Biological Activity of New CB2 Receptor Ligands: from Orthosteric and Allosteric Modulators to Dualsteric/Bitopic Ligands” (J Med Chem, 2022)
Active and inactive are the calls of the source.

How the values were obtained:
Cannabinoid receptor 2 [1] = target: T1, Cannabinoid receptor 2 (Homo sapiens, UniProt P34972); assay: Agonist activity at human CB2 receptor expressed in CHO-K1 cells assessed as inhibition of froskolin-stimulated cAMP accumulation incubated for 90 mins in presence of SR144528 by HitHunter chemiluminescence based assay; format: functional, cell-based
Procedure, shortened: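 Forskolin (10 μM)-stimulated cAMP HitHunter assay in CHO-K1 hCB2R cells, 90 min at 37 °C. Ligand at 0.1 nM–10 μM given at the same time as a fixed 100 nM SR144528. Data given as % CP55,940; three-parameter fit; 3–6 independent experiments in triplicate.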

[2] = Cytotoxicity against LPS/TNFalpha-induced HMC3 cells assessed as reduction in cell viability at 1 uM pretreated with compound for 1 hr followed by LPS/TNFalpha stimulation and measured after 24 hrs by MTT assay; format: toxicity, cell-based; conditions: human, hmc3, 25 h
Procedure, shortened: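 HMC3 microglial cells exposed to compound at 100 nM, 1 μM and 10 μM; viability read by MTT reduction. n = 3 independent experiments in triplicate; one-way ANOVA with Tukey test.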

HMC3 [3] = assay: Antiinflammatory activity in LPS/TNFalpha-induced HMC3 cells assessed as increase in IL-10 release at 1 uM pretreated with compound for 1 hr followed by LPS/TNFalpha stimulation and measured after 24 hrs by ELISA; format: functional, cell-based; conditions: Homo sapiens, time 25.0 hrs
Procedure, shortened: (§1)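 HMC3 human microglia in high-glucose DMEM with 10% FBS, pretreated 1 h with compound (100 nM–10 μM), then stimulated with LPS (10 μg/mL) plus TNFα (50 ng/mL) for 24 h. IL-6 or IL-10 in the medium measured by ELISA. SR144528 (1 μM) added 15 min before agonist where used; JWH133 served as positive control. n = 3 in duplicate; ANOVA with Tukey test.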

Cannabinoid receptor 2 [4] = target: T1, Cannabinoid receptor 2; assay: Displacement of [3H]-CP55,940 from human CB2R expressed in CHO-K1 cell membranes incubated for 2 hrs by liquid scintillation spectrophotometry relative to CP55,940; conditions: Membrane
Procedure, shortened: (§2)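 Membranes from CHO-K1 cells stably expressing hCB1R or hCB2R (50 μg protein) incubated with 1 nM [3H]CP55,940 and compound (0.10 nM–10 μM) in Tris binding buffer with 0.1% BSA, pH 7.4, for 120 min at 37 °C. Bound ligand filtered on GF/B and counted by liquid scintillation. Nonspecific binding defined with 1 μM unlabelled CP55,940; three-parameter fit; n = 3 in duplicate.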

Cannabinoid receptor 1 [5] = target: T2, Cannabinoid receptor 1 (Homo sapiens, UniProt P21554); assay: Displacement of [3H]-CP55,940 from human CB1R expressed in CHO-K1 cell membranes assessed as inhibition constant incubated for 2 hrs by liquid scintillation spectrometry analysis; set-up: species or system Membrane
HMC3 [6] = assay: Antiinflammatory activity in LPS/TNFalpha-induced HMC3 cells assessed as decrease in IL-6 release at 1 uM pretreated with compound for 1 hr followed by LPS/TNFalpha stimulation and measured after 24 hrs by ELISA; format: functional, cell-based; conditions: Homo sapiens, time 25.0 hrs; procedure, shortened: as §1
Cannabinoid receptor 2 [7] = target: T1, Cannabinoid receptor 2; assay: Agonist activity at human CB2 receptor expressed in CHO-K1 cells assessed as enhancement of beta arrestin-2 recruitment at 10 uM incubated for 90 mins by HitHunter chemiluminescence based assay relative to CP55,940; format: functional, cell-based
Procedure, shortened: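 PathHunter beta-arrestin2 recruitment in DiscoveRx CHO-K1 cells stably expressing hCB2R, seeded overnight in Opti-MEM with 1% FBS at 37 °C. Ligands (0.10 nM–10 μM) added for 90 min at 37 °C, then detection solution 60 min at room temperature and chemiluminescence read. Data expressed as % CP55,940 response and fitted by three-parameter nonlinear regression; n = 6 independent experiments in triplicate.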

BV-2 [8] = assay: Antiinflammatory activity in LPS-induced mouse microglial BV-2 cells assessed as decrease in IL-6 release at 1 uM preincubated for 1 hr followed by LPS-stimulation and measured after 4 hrs by ELISA; format: functional, cell-based; conditions: time 5.0 hrs
Procedure, shortened: (§3)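 Murine BV2 microglia given 1 μM compound 1 h before LPS (5 μg/mL), then stimulated 4 h. IL-6 or IL-10 in the medium measured by ELISA (pg/mL). Where used, SR144528 (1 μM) added 15 min before agonist. n = 3 independent experiments in duplicate; one-way ANOVA with Tukey test.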

Mus musculus [9] = assay: Antinociceptive activity against oxaliplatin-induced neuropathic pain in po dosed CD-1 albino mouse assessed as decrease in neuropathic pain measured upto 75 min by cold plate assay; format: functional, organism-based; conditions: DDE = dose-dependent effect
Procedure, shortened: (§4)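 Male CD-1 mice (22–25 g) given oxaliplatin 2.4 mg/kg i.p. in 5% glucose on days 1–2, 5–9 and 12–14. On day 15 compound given orally at 1, 5 or 20 mg/kg in 1% carboxymethylcellulose. Cold plate held at 4 °C; latency to paw licking or lifting recorded (cut-off 60 s) at 15, 30, 45, 60 and 75 min. 16 mice per group over 2 experimental sets.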

Cannabinoid receptor 2 [10] = target: T1, Cannabinoid receptor 2; assay: Agonist activity at human CB2 receptor expressed in CHO-K1 cells assessed as inhibition of froskolin-stimulated cAMP accumulation at 10 uM incubated for 90 mins by HitHunter chemiluminescence based assay relative to CP55,940; format: functional, cell-based
Procedure, shortened: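 HitHunter assay in DiscoveRx CHO-K1 hCB2R cells, seeded overnight in Opti-MEM with 1% FBS, then put in assay buffer. Cells cotreated at 37 °C for 90 min with 10 μM forskolin and ligand (0.10 nM–10 μM). cAMP antibody/detection solutions added for 60 min at room temperature, then solution A for 180 min, then chemiluminescence read. Response given as % CP55,940; three-parameter fit; n = 6 in triplicate.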

Cannabinoid receptor 2 [11] = target: T1, Cannabinoid receptor 2; assay: Agonist activity at human CB2 receptor expressed in CHO-K1 cells assessed as enhancement of beta arrestin-2 recruitment incubated for 90 mins by […] chemiluminescence based assay; format: functional, cell-based
Procedure, shortened: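 PathHunter beta-arrestin2 recruitment in DiscoveRx CHO-K1 cells stably expressing hCB2R, seeded overnight in Opti-MEM with 1% FBS at 37 °C. Ligands (0.10 nM–10 μM) added for 90 min at 37 °C, then detection solution 60 min at room temperature and chemiluminescence read.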

BV-2 [12] = assay: Antiinflammatory activity in LPS-induced mouse microglial BV-2 cells assessed as increase in IL-10 release at 1 uM preincubated for 1 hr followed by LPS-stimulation and measured after 4 hrs by ELISA; format: functional, cell-based; conditions: time 5.0 hrs; procedure, shortened: as §3
Cannabinoid receptor 2 [13] = target: T1, Cannabinoid receptor 2; assay: Agonist activity at human CB2 receptor expressed in CHO-K1 cells assessed as inhibition of froskolin-stimulated cAMP accumulation at 50 nM incubated for 90 mins in presence of EC-21a by HitHunter chemiluminescence based assay relative to CP55,940; format: functional, cell-based
Cannabinoid receptor 2 [14] = target: T1, Cannabinoid receptor 2; assay: Agonist activity at human CB2 receptor expressed in CHO-K1 cells assessed as inhibition of froskolin-stimulated cAMP accumulation incubated for 90 mins in presence of EC-21a by HitHunter chemiluminescence based assay; format: functional, cell-based
Cannabinoid receptor 2 [15] = target: T1, Cannabinoid receptor 2; assay: Displacement of [3H]-CP55,940 from human CB2R expressed in CHO-K1 cell membranes assessed as inhibition constant incubated for 2 hrs by liquid scintillation spectrometry; set-up: species or system Membrane
Cannabinoid receptor 2 [16] = target: T1, Cannabinoid receptor 2; assay: Agonist activity at human CB2 receptor expressed in CHO-K1 cells assessed as inhibition of froskolin-stimulated cAMP accumulation incubated for 90 mins by HitHunter chemiluminescence based assay; format: functional, cell-based
Procedure, shortened: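 HitHunter assay in DiscoveRx CHO-K1 hCB2R cells, seeded overnight in Opti-MEM with 1% FBS, then put in assay buffer. Cells cotreated at 37 °C for 90 min with 10 μM forskolin and ligand (0.10 nM–10 μM). cAMP antibody/detection solutions added for 60 min at room temperature, then solution A for 180 min, then chemiluminescence read.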

Mus musculus [17] = assay: Antinociceptive activity against oxaliplatin-induced neuropathic pain in CD-1 albino mouse assessed as decrease in neuropathic pain at 20 mg/kg, po measured after 15 to 60 mins by cold plate assay; format: functional; set-up: scale not given: the % may be the effect or the level left; conditions: time 15-60 min; procedure, shortened: as §4
Cannabinoid receptor 1 [18] = target: T2, Cannabinoid receptor 1; assay: Displacement of [3H]-CP55,940 from human CB1R expressed in CHO-K1 cell membranes incubated for 2 hrs by liquid scintillation spectrometry relative to CP55,940; conditions: Membrane; procedure, shortened: as §2
Cannabinoid receptor 2 [19] = target: T1, Cannabinoid receptor 2; assay: Agonist activity at human CB2 receptor expressed in CHO-k1 cells assessed as inhibition of froskolin-stimulated cAMP accumulation at 5 nM incubated for 90 mins in presence of EC-21a by HitHunter chemiluminescence based assay relative to CP55,940; format: functional, cell-based

T1 sequence (P34972 whole entry): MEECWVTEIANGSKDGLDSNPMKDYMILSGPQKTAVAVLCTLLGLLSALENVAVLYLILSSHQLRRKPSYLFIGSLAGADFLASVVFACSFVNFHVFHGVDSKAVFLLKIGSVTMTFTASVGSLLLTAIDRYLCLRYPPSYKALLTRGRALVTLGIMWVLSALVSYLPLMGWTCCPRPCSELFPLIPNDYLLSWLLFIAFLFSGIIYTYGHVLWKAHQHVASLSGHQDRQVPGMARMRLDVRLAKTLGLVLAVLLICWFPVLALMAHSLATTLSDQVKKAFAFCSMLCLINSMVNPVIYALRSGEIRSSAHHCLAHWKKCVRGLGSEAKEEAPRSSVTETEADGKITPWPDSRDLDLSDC
T2 sequence (P21554 whole entry): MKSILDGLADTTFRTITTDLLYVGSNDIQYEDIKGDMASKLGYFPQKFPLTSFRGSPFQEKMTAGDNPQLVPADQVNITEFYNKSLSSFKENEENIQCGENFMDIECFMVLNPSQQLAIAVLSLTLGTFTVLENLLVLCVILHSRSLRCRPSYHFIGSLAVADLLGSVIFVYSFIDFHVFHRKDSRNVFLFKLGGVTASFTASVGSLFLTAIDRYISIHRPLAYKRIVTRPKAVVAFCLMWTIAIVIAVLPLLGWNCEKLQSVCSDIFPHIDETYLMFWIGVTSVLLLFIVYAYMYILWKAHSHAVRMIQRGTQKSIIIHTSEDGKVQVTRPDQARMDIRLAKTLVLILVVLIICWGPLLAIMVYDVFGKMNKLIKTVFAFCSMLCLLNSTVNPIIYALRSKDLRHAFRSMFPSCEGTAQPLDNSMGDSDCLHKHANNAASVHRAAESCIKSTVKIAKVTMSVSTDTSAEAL

| Compound | Emin (Cannabinoid receptor 2 [4]; filed as agonist) | Ki (Cannabinoid receptor 1 [5]) | EC50 (Cannabinoid receptor 2 [11]) | Ki (Cannabinoid receptor 2 [15]) | EC50 (Cannabinoid receptor 2 [16]) | Emin (Cannabinoid receptor 1 [18]; filed as agonist) | Emax (Cannabinoid receptor 2 [7]; filed as agonist) | Emax (Cannabinoid receptor 2 [10]) | other results |
| --- | --- | --- | --- | --- | --- | --- | --- | --- | --- |
| Cc1c(Br)cn(CCCc2cn(CCCCCn3c(C)c(Br)cc(C(=O)NC4CCCCCC4)c3=O)nn2)c(=O)c1NC(=O)C1CCCCCC1 | 40% | > 10000 nM | > 10000 nM | 1.4 nM | 73 nM | 89% | – | – | EC50 (Cannabinoid receptor 2 [1]): 61 nM; Activity [2]: Non-Toxic; Activity (HMC3 [3]): Active; Activity (HMC3 [6]): Active; Emax (Cannabinoid receptor 2 [7]): 30%; Activity (BV-2 [8]): Active; Activity (Mus musculus [9]): Dde; Emax (Cannabinoid receptor 2 [10]; filed as agonist): 52%; Activity (BV-2 [12]): Active; EC50 (Cannabinoid receptor 2 [13]): 8 nM; EC50 (Cannabinoid receptor 2 [14]): 2.2 nM; Activity (Mus musculus [17]): 100% |
| Cc1c(Br)cn(CCCc2cn(CCCn3c(C)c(Br)cc(C(=O)NC4CCCCCC4)c3=O)nn2)c(=O)c1NC(=O)C1CCCCCC1 | – | – | > 10000 nM | – | > 10000 nM | – | 46% | 21% | – |
| Cc1c(Br)cc(C(=O)NC2CCCCCC2)c(=O)n1Cc1ccc(F)cc1 | – | 0.79 nM | 63 nM | 7 nM | 20 nM | – | 45% | – | Emin (Cannabinoid receptor 2 [4]): 13%; Emax (Cannabinoid receptor 2 [10]; filed as agonist): 76%; Emin (Cannabinoid receptor 1 [18]): 29% |
| Cc1c(Br)cn(Cc2ccc(F)cc2)c(=O)c1NC(=O)C1CCCCCC1 | 130% | > 10000 nM | > 10000 nM | 19 nM | > 10000 nM | 103% | – | 2.5% | Emax (Cannabinoid receptor 2 [7]): 1.4% |
| CCCCCCC(C)(C)c1ccc([C@@H]2C[C@H](O)CC[C@H]2CCCO)c(O)c1 | – | – | – | – | – | – | – | – | Emin (Cannabinoid receptor 2 [4]): 0%; Emin (Cannabinoid receptor 1 [18]): 0% |
| Cc1nc(OCCCCCn2cc(CCCn3cc(Br)c(C)c(NC(=O)C4CCCCCC4)c3=O)nn2)c(C(=O)NC2CCCCCC2)cc1Br | 52% | > 10000 nM | > 10000 nM | 1.9 nM | 8 nM | 95% | 43% | 38% | Emax (Cannabinoid receptor 2 [1]): 39%; Emax (Cannabinoid receptor 2 [19]): 29%; Emax (Cannabinoid receptor 2 [13]): 38%; Emax (Cannabinoid receptor 2 [14]): 20% |
| Cc1c(Br)cn(Cc2cn(CCCn3c(C)c(Br)cc(C(=O)NC4CCCCCC4)c3=O)nn2)c(=O)c1NC(=O)C1CCCCCC1 | – | – | 560 nM | – | > 10000 nM | – | 53% | 21% | – |
| Cc1c(Br)cn(Cc2cn(CCCCCn3c(C)c(Br)cc(C(=O)NC4CCCCCC4)c3=O)nn2)c(=O)c1NC(=O)C1CCCCCC1 | – | – | > 10000 nM | – | > 10000 nM | – | 41% | 22% | – |
